Reference: ChEMBL document CHEMBL1156227, “New aromatic monoesters of alpha-aminoaralkylphosphonic acids as inhibitors of aminopeptidase N/CD13” (Bioorg Med Chem, 2010)

Key:
Aminopeptidase N [1] = biological target: T1, Aminopeptidase N (Sus scrofa, UniProt P15145); experiment: Inhibition of pig kidney aminopeptidase N using Leu-AMC as substrate
T1 sequence (P15145 whole entry): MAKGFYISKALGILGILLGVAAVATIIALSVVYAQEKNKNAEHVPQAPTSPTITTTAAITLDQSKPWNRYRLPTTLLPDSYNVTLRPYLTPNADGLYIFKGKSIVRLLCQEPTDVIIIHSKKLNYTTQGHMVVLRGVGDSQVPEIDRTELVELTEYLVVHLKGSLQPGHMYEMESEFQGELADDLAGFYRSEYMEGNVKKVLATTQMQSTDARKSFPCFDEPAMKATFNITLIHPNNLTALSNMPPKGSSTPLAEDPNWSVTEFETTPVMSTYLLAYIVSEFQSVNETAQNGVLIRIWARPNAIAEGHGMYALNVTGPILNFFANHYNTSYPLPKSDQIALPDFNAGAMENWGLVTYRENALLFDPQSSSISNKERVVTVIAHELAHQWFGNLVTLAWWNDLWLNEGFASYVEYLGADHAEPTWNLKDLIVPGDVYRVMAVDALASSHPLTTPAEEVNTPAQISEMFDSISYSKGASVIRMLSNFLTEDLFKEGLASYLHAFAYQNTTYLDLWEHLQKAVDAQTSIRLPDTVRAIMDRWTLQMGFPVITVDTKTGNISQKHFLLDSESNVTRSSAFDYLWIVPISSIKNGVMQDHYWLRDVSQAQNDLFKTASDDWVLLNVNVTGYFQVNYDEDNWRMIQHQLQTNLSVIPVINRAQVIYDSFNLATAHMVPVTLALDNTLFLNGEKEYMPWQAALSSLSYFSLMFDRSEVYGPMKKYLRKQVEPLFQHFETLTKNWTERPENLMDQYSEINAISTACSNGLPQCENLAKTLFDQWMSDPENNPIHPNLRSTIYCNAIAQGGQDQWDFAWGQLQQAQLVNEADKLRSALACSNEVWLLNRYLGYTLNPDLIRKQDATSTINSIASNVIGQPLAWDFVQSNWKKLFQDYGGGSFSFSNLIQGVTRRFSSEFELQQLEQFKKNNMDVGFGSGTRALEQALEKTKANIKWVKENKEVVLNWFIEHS

HT-1080 [2] = experiment: Cytotoxicity against human HT1080 cells assessed as cell growth inhibition at 300 uM after 72 hrs by XTT assay relative to control; format: functional; design: scale not given: the % may be the effect or the level left
How it was run: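 HT-1080 cells kept adherent in DMEM plus 2 mM L-glutamine, 10% heat-inactivated FBS and penicillin–streptomycin at 37 °C, 5% CO2. Exposed 72 h to inhibitor (0–300 μM; 0.1 M NaOH stock diluted in medium), with vehicle controls given matching 0.1 M NaOH. XTT staining for 4 h, absorbance at 490 nm, expressed as percentage growth relative to untreated culture.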

PANC-1 [3] = experiment: Cytotoxicity against human PANC1 cells assessed as cell growth inhibition at 300 uM after 72 hrs by XTT assay relative to control; format: functional; design: scale not given: the % may be the effect or the level left
How it was run: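 PANC-1 cells cultured adherent in DMEM with 2 mM L-glutamine, 10% non-heat-inactivated FBS and penicillin–streptomycin at 37 °C, 5% CO2. Inhibitor (0–300 μM, 0.1 M NaOH stock diluted in medium) applied 72 h, with controls given matching 0.1 M NaOH. XTT incubation 4 h, A490 read, values normalised to untreated culture as percentage growth.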

HT-1080 [4] = experiment: Cytotoxicity against human HT1080 cells assessed as cell growth inhibition after 72 hrs by XTT assay in the presence of TNFalpha relative to control; format: functional; design: scale not given: the % may be the effect or the level left
How it was run: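 HT-1080 cells grown adherent in DMEM with 2 mM L-glutamine, 10% heat-inactivated FBS and penicillin–streptomycin at 37 °C, 5% CO2. Inhibitor (0–300 μM, from 0.1 M NaOH stock, diluted in medium) co-applied with TNF-α (0–30 μg/ml) for 72 h. Controls received matching 0.1 M NaOH. XTT added for 4 h, A490 read, normalised to untreated cells.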

HT-1080 [5] = experiment: Cytotoxicity against human HT1080 cells assessed as cell growth inhibition after 72 hrs by XTT assay; format: functional; design: scale not given: the % may be the effect or the level left
How it was run: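 HT-1080 cells cultured adherent in DMEM with 2 mM L-glutamine, 10% heat-inactivated FBS and 1% penicillin–streptomycin at 37 °C, 5% CO2. Exposed 72 h to inhibitor (0–300 μM from 0.1 M NaOH stocks diluted in medium; NaOH vehicle controls), with or without TNF-α (0–30 μg/ml). XTT for 4 h, absorbance at 490 nm, growth expressed relative to untreated cells; mean ± one SD.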

PANC-1 [6] = experiment: Cytotoxicity against human PANC1 cells assessed as cell growth inhibition after 72 hrs by XTT assay; format: functional; design: scale not given: the % may be the effect or the level left
How it was run: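 PANC-1 cells grown adherent in DMEM with 2 mM L-glutamine, 10% uninactivated FBS and 1% penicillin–streptomycin at 37 °C, 5% CO2. Treated 72 h with inhibitor (0–300 μM; stocks in 0.1 M NaOH, diluted in medium; vehicle controls), alone or with TNF-α (0–30 μg/ml). XTT added for 4 h; absorbance read at 490 nm and normalised to untreated cultures; mean ± one SD.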

Aminopeptidase N [7] = biological target: Aminopeptidase N (Homo sapiens, UniProt P15144); experiment: Inhibition of aminopeptidase N
Sequence of Aminopeptidase N (Homo sapiens, UniProt P15144) (P15144 whole entry): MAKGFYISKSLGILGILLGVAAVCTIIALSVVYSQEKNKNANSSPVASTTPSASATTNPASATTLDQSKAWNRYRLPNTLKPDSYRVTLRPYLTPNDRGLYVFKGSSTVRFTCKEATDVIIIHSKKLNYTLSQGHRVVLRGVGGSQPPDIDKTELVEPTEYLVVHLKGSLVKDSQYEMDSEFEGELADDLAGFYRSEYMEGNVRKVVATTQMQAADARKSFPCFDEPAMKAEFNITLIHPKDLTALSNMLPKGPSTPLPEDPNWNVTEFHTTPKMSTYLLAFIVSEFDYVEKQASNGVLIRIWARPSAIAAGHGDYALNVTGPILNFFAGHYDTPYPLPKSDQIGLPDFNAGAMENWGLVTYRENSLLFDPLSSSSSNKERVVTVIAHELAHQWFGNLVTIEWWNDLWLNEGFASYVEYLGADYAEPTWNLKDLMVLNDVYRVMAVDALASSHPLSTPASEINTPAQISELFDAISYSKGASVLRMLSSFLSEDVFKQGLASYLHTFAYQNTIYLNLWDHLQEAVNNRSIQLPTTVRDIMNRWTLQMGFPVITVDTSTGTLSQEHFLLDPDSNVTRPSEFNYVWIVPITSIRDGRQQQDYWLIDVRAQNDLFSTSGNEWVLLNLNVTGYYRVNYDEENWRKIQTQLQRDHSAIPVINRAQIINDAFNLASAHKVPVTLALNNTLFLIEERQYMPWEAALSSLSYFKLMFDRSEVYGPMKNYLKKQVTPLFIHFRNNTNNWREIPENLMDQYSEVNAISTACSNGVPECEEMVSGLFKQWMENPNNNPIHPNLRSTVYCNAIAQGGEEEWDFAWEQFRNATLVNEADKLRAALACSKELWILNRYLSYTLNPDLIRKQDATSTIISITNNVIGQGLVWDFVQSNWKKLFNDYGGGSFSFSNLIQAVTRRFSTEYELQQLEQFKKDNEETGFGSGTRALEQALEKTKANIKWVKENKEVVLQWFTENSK

Cytosol aminopeptidase = Cytosol aminopeptidase (Homo sapiens, UniProt P28838); experiment: Inhibition of leucine aminopeptidase
Sequence of Cytosol aminopeptidase (P28838 whole entry): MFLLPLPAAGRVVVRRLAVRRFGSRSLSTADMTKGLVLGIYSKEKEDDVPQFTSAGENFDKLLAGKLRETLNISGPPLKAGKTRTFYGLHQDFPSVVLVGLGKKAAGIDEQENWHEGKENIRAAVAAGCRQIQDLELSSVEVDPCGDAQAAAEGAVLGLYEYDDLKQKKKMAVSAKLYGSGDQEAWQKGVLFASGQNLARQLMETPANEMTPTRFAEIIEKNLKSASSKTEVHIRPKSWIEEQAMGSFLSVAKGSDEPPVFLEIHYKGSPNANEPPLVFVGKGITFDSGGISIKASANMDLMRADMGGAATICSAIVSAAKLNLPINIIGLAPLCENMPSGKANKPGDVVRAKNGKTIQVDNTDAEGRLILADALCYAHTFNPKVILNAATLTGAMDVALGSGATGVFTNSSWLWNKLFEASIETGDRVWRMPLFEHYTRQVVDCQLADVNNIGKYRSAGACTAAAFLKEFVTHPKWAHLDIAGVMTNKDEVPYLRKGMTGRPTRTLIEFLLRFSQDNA

Row | SMILES | IC50 (Aminopeptidase N [1]) | further results
1 | CC(N)P(=O)(O)O (stereo unspecified) | 42 µM | –
2 | CCC(N)P(=O)(O)Oc1ccc(C(C)(C)C)cc1 (stereo unspecified) | 1.1 µM | Activity (HT-1080 [2]): 36%; Activity (PANC-1 [3]): 26%; Activity (HT-1080 [4]): 60%
3 | CCc1ccc(OP(=O)(O)C(N)CCc2ccccc2)cc1 (stereo unspecified) | 13 µM | –
4 | CCCC(N)P(=O)(O)O (stereo unspecified) | 15 µM | –
5 | COc1ccc(OP(=O)(O)C(N)CCc2ccccc2)cc1 (stereo unspecified) | 2.9 µM | –
6 | CC(C)C[C@H](NC(=O)[C@@H](O)[C@H](N)Cc1ccccc1)C(=O)O [UBENIMEX] | – | Activity (HT-1080 [5]): < 10%; Activity (PANC-1 [6]): < 10%
7 | CC(C)CC(N)P(=O)(O)O (stereo unspecified) | 37 µM | Ki (Aminopeptidase N [7]): 53 µM
8 | CC(C)CC(N)P(=O)(O)Oc1ccccc1 (stereo unspecified) | 9.3 µM | Ki (Cytosol aminopeptidase): 0.23 µM; Ki (Aminopeptidase N [7]): 53 µM
9 | CC(C)C(N)P(=O)(O)Oc1ccccc1 (stereo unspecified) | 14 µM | –
10 | NC(CCc1ccccc1)P(=O)(O)Oc1ccc(C(=O)O)cc1 (stereo unspecified) | 22 µM | –
11 | CC(C)c1ccc(OP(=O)(O)C(N)CCc2ccccc2)cc1 (stereo unspecified) | 0.5 µM | –
12 | CCCCC(N)P(=O)(O)Oc1ccc(OC)cc1 (stereo unspecified) | 210 µM | –
13 | CCc1ccc(OP(=O)(O)C(C)N)cc1 (stereo unspecified) | 8.3 µM | –
14 | CCC(N)P(=O)(O)O (stereo unspecified) | 50 µM | –
15 | NC(Cc1ccccc1)P(=O)(O)Oc1ccccc1 (stereo unspecified) | 8.2 µM | Ki (Cytosol aminopeptidase): 0.42 µM; Ki (Aminopeptidase N [7]): 27.5 µM
16 | CCCCC(N)P(=O)(O)Oc1ccc(C)c(C)c1 (stereo unspecified) | 1.4 µM | –
17 | NC(c1ccccc1)P(=O)(O)Oc1ccccc1 (stereo unspecified) | 21 µM | –
18 | Cc1cc(C)c(C)c(OP(=O)(O)C(C)N)c1 (stereo unspecified) | 14 µM | –
19 | CC(C)C(N)P(=O)(O)O (stereo unspecified) | 104 µM | –
20 | CCCCC(N)P(=O)(O)Oc1cc(C)ccc1C (stereo unspecified) | 200 µM | –

Row | SMILES | IC50 (Aminopeptidase N [1]) | further results
21 | NC(c1ccccc1)P(=O)(O)O (stereo unspecified) [AMINO(PHENYL)METHYLPHOSPHONIC ACID] | 220 µM | –
22 | CCCCC(N)P(=O)(O)O (stereo unspecified) | 75 µM | –
23 | Cc1ccc(OP(=O)(O)C(N)CCc2ccccc2)cc1C (stereo unspecified) | 2.2 µM | –
24 | CCCCC(N)P(=O)(O)Oc1ccc(C)cc1 (stereo unspecified) | 1 µM | –
25 | CCCCC(N)P(=O)(O)Oc1ccccc1 (stereo unspecified) | 5.6 µM | –
26 | Cc1cc(C)c(C)c(OP(=O)(O)C(N)CCc2ccccc2)c1 (stereo unspecified) | 5 µM | –
27 | CCC(N)P(=O)(O)Oc1cc(C)ccc1C (stereo unspecified) | 120 µM | –
28 | CCCCCC(N)P(=O)(O)Oc1ccccc1 (stereo unspecified) | 4.8 µM | –
29 | CC(C)(C)c1ccc(OP(=O)(O)C(N)CCc2ccccc2)cc1 (stereo unspecified) | 1.9 µM | –
30 | CCC(N)P(=O)(O)Oc1ccc(C)cc1 (stereo unspecified) | 7 µM | –
31 | CCCCC(N)P(=O)(O)Oc1ccc(C(=O)O)cc1 (stereo unspecified) | 55 µM | –
32 | NC(Cc1ccccc1)P(=O)(O)O (stereo unspecified) | 54 µM | Ki (Cytosol aminopeptidase): 0.42 µM; Ki (Aminopeptidase N [7]): 27.5 µM
33 | NC(CCc1ccccc1)P(=O)(O)Oc1ccccc1 (stereo unspecified) | 6.2 µM | –
34 | CC(N)P(=O)(O)Oc1ccc(C(C)(C)C)cc1 (stereo unspecified) | 8.2 µM | –
35 | Cc1ccc(C)c(OP(=O)(O)C(N)CCc2ccccc2)c1 (stereo unspecified) | 15 µM | –
36 | CCC(N)P(=O)(O)Oc1ccc(C(=O)O)cc1 (stereo unspecified) | 200 µM | –
37 | CCC(N)P(=O)(O)Oc1ccc(C)c(C)c1 (stereo unspecified) | 3 µM | –
38 | CCC(CC)C(N)P(=O)(O)Oc1ccccc1 (stereo unspecified) | > 100 µM | –
39 | CCCCCC(N)P(=O)(O)O (stereo unspecified) | 8.3 µM | –
40 | CC(C)(C)CC(C)(C)c1ccc(OP(=O)(O)C(N)CCc2ccccc2)cc1 (stereo unspecified) | 6.3 µM | –
